Experimental findings from ChEMBL document CHEMBL1141140, “Antifungal agents. 11. N-substituted derivatives of 1-[(aryl)(4-aryl-1H-pyrrol-3-yl)methyl]-1H-imidazole: synthesis, anti-Candida activity, and QSAR studies” (2005) are described below.

Common to all, as to assay type: functional
For experiment [1], the system named is Candida albicans. Description: In vitro minimal inhibitory concentration against Candida albicans with percentage of resistant strains %R = 50 (MIC > 64 ug/mL) at a range of 0.5-16 ug/mL.
The subject of experiment [2] is Candida albicans. The experiment can be described thus: In vitro concentration causing 50% inhibition of Candida albicans with percentage of resistant strains %R = 50 (MIC > 64 ug/mL) at a range of 0.5-16 ug/mL.
Experiment [3] concerns Candida albicans. The experiment can be described thus: In vitro concentration causing 90% inhibition of Candida albicans with percentage of resistant strains %R = 50 (MIC > 64 ug/mL) at a range of 0.5-16 ug/mL.
Experiment [4] concerns Candida albicans. The experiment can be described thus: Ratio of the in vitro minimal inhibitory to that of bifonazole against Candida albicans (MIC(compound)/MIC(bifonazole)). An outline of the steps:
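Broth microdilution per NCCLS M27-A2 against 12 Candida albicans strains (AIDS oropharyngeal, HIV vulvovaginitis isolates, ATCC 24433 and 20891, lab strains 3153 and CA2). Inoculum ~10^4 cells/mL in RPMI 1640, pH 7.0; DMSO stocks 6.4 mg/mL, twofold dilutions 0.016–64 μg/mL; read at 24 h, 28 °C, no visible growth. Mean MIC over strains converted to μmol/mL, divided by bifonazole MIC.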

The test system of experiment [5] is Candida albicans. Description: In vitro minimal inhibitory concentration against Candida albicans with percentage of resistant strains %R = 0 (MIC > 64 ug/mL) at a range of 0.062-2 ug/mL.
The subject of experiment [6] is Candida albicans. The experiment can be described thus: In vitro concentration causing 50% inhibition of Candida albicans with percentage of resistant strains %R = 0 (MIC > 64 ug/mL) at a range of 0.062-2 ug/mL.
Experiment [7] concerns Candida albicans. Description: In vitro concentration causing 90% inhibition of Candida albicans with percentage of resistant strains %R = 0 (MIC > 64 ug/mL) at a range of 0.062-2 ug/mL.
The test system of experiment [8] is Candida albicans. Description: In vitro minimal inhibitory concentration against Candida albicans with percentage of resistant strains %R = 66 (MIC > 64 ug/mL) at a range of 0.25-2 ug/mL.
The test system of experiment [9] is Candida albicans. Description: In vitro concentration causing 50% inhibition of Candida albicans with percentage of resistant strains %R = 66 (MIC > 64 ug/mL) at a range of 0.25-2 ug/mL.
In experiment [10] the test system is Candida albicans. The experiment can be described thus: In vitro concentration causing 90% inhibition of Candida albicans with percentage of resistant strains %R = 66 (MIC > 64 ug/mL) at a range of 0.25-2 ug/mL.
For experiment [11], the system named is Candida albicans. Description: In vitro minimal inhibitory concentration against Candida albicans with percentage of resistant strains %R = 41.66 (MIC > 64 ug/mL) at a range of 0.5-2 ug/mL.
For experiment [12], the system named is Candida albicans. The experiment can be described thus: In vitro concentration causing 50% inhibition of Candida albicans with percentage of resistant strains %R = 41.66 (MIC > 64 ug/mL) at a range of 0.5-2 ug/mL.
Experiment [13] relates to Candida albicans. The experiment can be described thus: In vitro concentration causing 90% inhibition of Candida albicans with percentage of resistant strains %R = 41.66 (MIC > 64 ug/mL) at a range of 0.5-2 ug/mL.
Experiment [14] relates to Candida albicans. The experiment can be described thus: In vitro minimal inhibitory concentration against Candida albicans with percentage of resistant strains %R = 41.66 (MIC > 64 ug/mL) at a range of 0.25-4 ug/mL.
For experiment [15], the system named is Candida albicans. Description: In vitro concentration causing 50% inhibition of Candida albicans with percentage of resistant strains %R = 41.66 (MIC > 64 ug/mL) at a range of 0.25-4 ug/mL.
Experiment [16] has as its system Candida albicans. Description: In vitro concentration causing 90% inhibition of Candida albicans with percentage of resistant strains %R = 41.66 (MIC > 64 ug/mL) at a range of 0.25-4 ug/mL.
In experiment [17] the test system is Candida albicans. The experiment can be described thus: In vitro minimal inhibitory concentration against Candida albicans with percentage of resistant strains %R = 66 (MIC > 64 ug/mL) at a range of 2-8 ug/mL.
Experiment [18] relates to Candida albicans. Description: In vitro concentration causing 50% inhibition of Candida albicans with percentage of resistant strains %R = 66 (MIC > 64 ug/mL) at a range of 2-8 ug/mL.
Experiment [19] has as its system Candida albicans. The experiment can be described thus: In vitro concentration causing 90% inhibition of Candida albicans with percentage of resistant strains %R = 66 (MIC > 64 ug/mL) at a range of 2-8 ug/mL.
The subject of experiment [20] is Candida albicans. Description: In vitro minimal inhibitory concentration against Candida albicans with percentage of resistant strains %R = 33.33 (MIC > 64 ug/mL) at a range of 0.25-0.5 ug/mL.
Experiment [21] deals with Candida albicans. The experiment can be described thus: In vitro concentration causing 50% inhibition of Candida albicans with percentage of resistant strains %R = 33.33 (MIC > 64 ug/mL) at a range of 0.25-0.5 ug/mL.
Experiment [22] deals with Candida albicans. Description: In vitro concentration causing 90% inhibition of Candida albicans with percentage of resistant strains %R = 33.33 (MIC > 64 ug/mL) at a range of 0.25-0.5 ug/mL.
Experiment [23] relates to Candida albicans. The experiment can be described thus: In vitro minimal inhibitory concentration against Candida albicans with percentage of resistant strains %R = 50 (MIC > 64 ug/mL) at a range of 0.5-2 ug/mL.
Experiment [24] deals with Candida albicans. Description: In vitro concentration causing 50% inhibition of Candida albicans with percentage of resistant strains %R = 50 (MIC > 64 ug/mL) at a range of 0.5-2 ug/mL.
Experiment [25] relates to Candida albicans. The experiment can be described thus: In vitro concentration causing 90% inhibition of Candida albicans with percentage of resistant strains %R = 50 (MIC > 64 ug/mL) at a range of 0.5-2 ug/mL.

≈ marks a conversion by molar mass, not a printed value.

With `Cn1cc(-c2cccc3ccccc23)c(C(c2ccc(Cl)cc2Cl)n2ccnc2)c1` (configuration not stated), the MIC in experiment [1] was determined as 4.58 µg/mL (≈ 10.6 µM). For the same compound, in [2], the MIC50 worked out at 4 µg/mL (≈ 9.25 µM). In [3], this compound showed an MIC90 of 16 µg/mL (≈ 37 µM). Also, in [4], the Ratio is recorded as 0.94.

The compound `C=CCn1cc(-c2ccc(Cl)cc2Cl)c(C(c2ccc(Cl)cc2Cl)n2ccnc2)c1` (configuration not stated) returned an MIC in experiment [5] of 0.65 µg/mL (≈ 1.36 µM). Also, the MIC50 in experiment [6] is 0.25 µg/mL (≈ 0.524 µM). Moreover, in experiment [7], the MIC90 came to 1 µg/mL (≈ 2.1 µM). For the same compound, the Ratio in [4] is 0.12.

Consider `CCCn1cc(-c2ccc(Cl)cc2)c(C(c2ccc(Cl)cc2Cl)n2ccnc2)c1` (configuration not stated), for which the MIC in [8] was 8.56 µg/mL (≈ 19.2 µM). Further, the MIC50 in [9] was determined as 1 µg/mL (≈ 2.25 µM). Moreover, in experiment [10], the MIC90 is 32 µg/mL (≈ 71.9 µM). The Ratio in experiment [4] is listed as 1.7.

With `CCn1cc(-c2ccc(Cl)cc2Cl)c(C(c2ccc(Cl)cc2Cl)n2ccnc2)c1` (configuration not stated), in [11], the MIC amounted to 1.21 µg/mL (≈ 2.6 µM). This compound had an MIC50 in experiment [12] of 1 µg/mL (≈ 2.15 µM). The MIC90 in experiment [13] was found to be 2 µg/mL (≈ 4.3 µM). In addition, in experiment [4], the Ratio was found to be 0.23.

Compound `CCn1cc(-c2ccc(Cl)cc2Cl)c(C(c2ccccc2)n2ccnc2)c1` (configuration not stated) came in with an MIC in experiment [14] of 1.46 µg/mL (≈ 3.68 µM). The same compound displayed an MIC50 in experiment [15] of 1 µg/mL (≈ 2.52 µM). In addition, in [16], the MIC90 turned out to be 2 µg/mL (≈ 5.05 µM). Also, in experiment [4], the Ratio was determined as 0.33.

For the compound `CCn1cc(-c2cccc3ccccc23)c(C(c2ccc(Cl)cc2Cl)n2ccnc2)c1` (configuration not stated), in experiment [17], the MIC was found to be 5.5 µg/mL (≈ 12.3 µM). The compound also registered an MIC50 in experiment [18] of 4 µg/mL (≈ 8.96 µM). Moreover, the MIC90 in [19] stood at 8 µg/mL (≈ 17.9 µM). In addition, in experiment [4], the Ratio is 1.1.

Consider `Clc1ccc(-c2c[nH]cc2C(c2ccc(Cl)cc2Cl)n2ccnc2)cc1` (configuration not stated), for which the MIC in experiment [20] amounted to 4.2 µg/mL (≈ 10.4 µM). Besides, the MIC50 in experiment [21] worked out at 0.25 µg/mL (≈ 0.621 µM). For the same compound, in experiment [4], the Ratio is on record as 0.92. Also, the MIC90 in [22] stood at 0.5 µg/mL (≈ 1.24 µM).

Take `Clc1ccc(C(c2c[nH]cc2-c2cccc3ccccc23)n2ccnc2)c(Cl)c1` (configuration not stated): the MIC in experiment [23] came out at 1 µg/mL (≈ 2.39 µM). In [24], this compound had an MIC50 of 0.5 µg/mL (≈ 1.2 µM). For the same compound, in experiment [25], the MIC90 amounted to 2 µg/mL (≈ 4.78 µM). Besides, the Ratio in [4] amounted to 0.21.
